{
  "source": "paper PMC11865470",
  "about": "(Communications Biology, 2025)",
  "assay_type_in_all_cases": "cell-based",
  "key": {"Kir2.1": {"target": "Kir2.1 (Homo sapiens, UniProt P63252)", "sequence (P63252 whole entry)": "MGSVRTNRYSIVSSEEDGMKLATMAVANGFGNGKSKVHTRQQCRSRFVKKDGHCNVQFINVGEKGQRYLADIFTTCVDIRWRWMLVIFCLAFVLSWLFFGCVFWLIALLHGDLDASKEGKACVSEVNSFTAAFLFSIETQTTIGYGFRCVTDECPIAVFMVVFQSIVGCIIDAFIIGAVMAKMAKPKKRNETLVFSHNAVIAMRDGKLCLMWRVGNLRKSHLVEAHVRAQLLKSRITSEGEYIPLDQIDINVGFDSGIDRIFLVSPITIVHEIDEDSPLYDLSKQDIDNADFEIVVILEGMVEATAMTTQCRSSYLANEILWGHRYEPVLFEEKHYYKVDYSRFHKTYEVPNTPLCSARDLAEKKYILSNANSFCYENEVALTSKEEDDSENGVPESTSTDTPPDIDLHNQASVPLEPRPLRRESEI", "test": "whole-cell patch-clamp, off-target channel, 10 μM compound", "conditions": "vs 0.1% DMSO"}, "NaV1.5": {"target": "NaV1.5 (Homo sapiens, UniProt Q14524)", "test": "whole-cell patch-clamp, off-target channel, 10 μM compound", "method_in_brief": "(§1)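 NaV channels, transiently transfected HEK293T cells, whole-cell, 16–24 h after seeding. Pipette (mM): 140 CsF, 1 EGTA, 10 NaCl, 10 HEPES, pH 7.4. Bath (mM): 140 NaCl, 5 KCl, 2 CaCl2, 1 MgCl2, 10 glucose, 10 HEPES, pH 7.4. Bath with 0.1% DMSO applied before 10 μM test compound. Inhibition ratios compared by unpaired t-test, n = 5.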"}, "ASIC1a": {"target": "ASIC1a (Rattus norvegicus, UniProt P55926)", "sequence (P55926 whole entry)": "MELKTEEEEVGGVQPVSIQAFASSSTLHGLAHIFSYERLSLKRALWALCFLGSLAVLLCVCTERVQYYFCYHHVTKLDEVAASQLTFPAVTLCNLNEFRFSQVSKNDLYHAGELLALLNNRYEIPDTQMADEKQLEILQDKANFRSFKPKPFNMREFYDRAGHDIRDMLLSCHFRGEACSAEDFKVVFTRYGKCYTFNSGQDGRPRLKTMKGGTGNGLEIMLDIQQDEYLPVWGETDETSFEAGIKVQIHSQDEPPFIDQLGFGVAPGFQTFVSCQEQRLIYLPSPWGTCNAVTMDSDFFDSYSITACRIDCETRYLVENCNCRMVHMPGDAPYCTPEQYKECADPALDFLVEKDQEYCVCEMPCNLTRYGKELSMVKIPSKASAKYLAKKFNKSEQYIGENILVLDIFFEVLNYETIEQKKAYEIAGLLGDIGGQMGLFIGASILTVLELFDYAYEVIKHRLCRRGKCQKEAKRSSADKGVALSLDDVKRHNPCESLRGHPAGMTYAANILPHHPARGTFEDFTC", "test": "whole-cell patch-clamp, off-target channel, 10 μM compound", "conditions": "vs 0.1% DMSO", "method_in_brief": "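ASIC channels in transfected HEK293T cells, whole-cell. Pipette (mM): 140 CsF, 11 EGTA, 1 CaCl2, 2 TEA-Cl, 4 MgCl2, 10 HEPES, pH 7.3. NaCl-based bath with 20 mM HEPES (pH 7.4) or 20 mM MES (pH 5.5). 0.1% DMSO bath applied before 10 μM test compound. Inhibition ratios compared by unpaired t-test, n = 5.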"}, "KV4.2": {"target": "T1, KV4.2 (Rattus norvegicus, UniProt Q63881)", "T1 sequence (Q63881 1-630)": "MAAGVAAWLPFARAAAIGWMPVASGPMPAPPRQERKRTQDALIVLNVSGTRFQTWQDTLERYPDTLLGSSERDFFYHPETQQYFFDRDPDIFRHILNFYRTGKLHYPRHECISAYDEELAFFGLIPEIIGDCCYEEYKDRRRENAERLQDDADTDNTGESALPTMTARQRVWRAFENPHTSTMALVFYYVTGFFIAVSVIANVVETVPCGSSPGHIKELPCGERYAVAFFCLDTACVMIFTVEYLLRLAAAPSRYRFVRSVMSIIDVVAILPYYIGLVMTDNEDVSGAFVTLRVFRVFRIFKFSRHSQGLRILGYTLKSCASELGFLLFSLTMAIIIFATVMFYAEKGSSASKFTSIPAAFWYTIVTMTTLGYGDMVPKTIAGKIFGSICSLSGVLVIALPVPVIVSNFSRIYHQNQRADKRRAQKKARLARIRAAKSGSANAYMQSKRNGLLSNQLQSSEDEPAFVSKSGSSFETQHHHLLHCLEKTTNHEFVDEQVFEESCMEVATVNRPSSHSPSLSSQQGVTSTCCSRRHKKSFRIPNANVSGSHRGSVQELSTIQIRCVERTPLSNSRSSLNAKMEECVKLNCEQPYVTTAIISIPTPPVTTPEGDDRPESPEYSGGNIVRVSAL", "test": "whole-cell patch-clamp, off-target channel, 10 μM compound", "conditions": "for sensitivity of channel to compound: vs 0.1% DMSO", "method_in_brief": "(§2)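 KV channels in transiently transfected HEK293T cells, whole-cell. Pipette (mM): 140 KCl, 2.5 MgCl2, 11 EGTA, 10 HEPES, pH 7.4. Bath (mM): 145 NaCl, 2.8 KCl, 2 CaCl2, 1 MgCl2, 10 glucose, 10 HEPES, pH 7.4. 0.1% DMSO bath applied, then 10 μM test compound. DMSO vs compound inhibition ratio compared by unpaired t-test, n = 5.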"}, "KV1.3": {"target": "KV1.3 (Homo sapiens, UniProt P22001)", "sequence (P22001 whole entry)": "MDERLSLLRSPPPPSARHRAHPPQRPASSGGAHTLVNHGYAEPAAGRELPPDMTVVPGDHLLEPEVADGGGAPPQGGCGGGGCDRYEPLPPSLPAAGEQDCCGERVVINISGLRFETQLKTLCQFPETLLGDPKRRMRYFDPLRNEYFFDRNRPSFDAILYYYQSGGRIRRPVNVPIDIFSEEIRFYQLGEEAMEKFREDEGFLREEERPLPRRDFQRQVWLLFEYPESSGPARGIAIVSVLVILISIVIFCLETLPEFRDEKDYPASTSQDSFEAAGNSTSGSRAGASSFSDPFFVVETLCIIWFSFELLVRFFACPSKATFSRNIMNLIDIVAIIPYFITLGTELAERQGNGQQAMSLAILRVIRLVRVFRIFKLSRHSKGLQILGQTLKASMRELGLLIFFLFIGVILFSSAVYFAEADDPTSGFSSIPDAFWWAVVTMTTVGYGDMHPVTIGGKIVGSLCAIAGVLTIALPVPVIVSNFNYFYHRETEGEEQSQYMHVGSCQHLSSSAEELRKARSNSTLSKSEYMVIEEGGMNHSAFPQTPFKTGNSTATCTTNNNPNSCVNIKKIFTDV", "test": "whole-cell patch-clamp, off-target channel, 10 μM compound", "method_in_brief": "as §2"}, "hERG": {"target": "hERG (Homo sapiens, UniProt Q12809)", "sequence (Q12809 whole entry)": "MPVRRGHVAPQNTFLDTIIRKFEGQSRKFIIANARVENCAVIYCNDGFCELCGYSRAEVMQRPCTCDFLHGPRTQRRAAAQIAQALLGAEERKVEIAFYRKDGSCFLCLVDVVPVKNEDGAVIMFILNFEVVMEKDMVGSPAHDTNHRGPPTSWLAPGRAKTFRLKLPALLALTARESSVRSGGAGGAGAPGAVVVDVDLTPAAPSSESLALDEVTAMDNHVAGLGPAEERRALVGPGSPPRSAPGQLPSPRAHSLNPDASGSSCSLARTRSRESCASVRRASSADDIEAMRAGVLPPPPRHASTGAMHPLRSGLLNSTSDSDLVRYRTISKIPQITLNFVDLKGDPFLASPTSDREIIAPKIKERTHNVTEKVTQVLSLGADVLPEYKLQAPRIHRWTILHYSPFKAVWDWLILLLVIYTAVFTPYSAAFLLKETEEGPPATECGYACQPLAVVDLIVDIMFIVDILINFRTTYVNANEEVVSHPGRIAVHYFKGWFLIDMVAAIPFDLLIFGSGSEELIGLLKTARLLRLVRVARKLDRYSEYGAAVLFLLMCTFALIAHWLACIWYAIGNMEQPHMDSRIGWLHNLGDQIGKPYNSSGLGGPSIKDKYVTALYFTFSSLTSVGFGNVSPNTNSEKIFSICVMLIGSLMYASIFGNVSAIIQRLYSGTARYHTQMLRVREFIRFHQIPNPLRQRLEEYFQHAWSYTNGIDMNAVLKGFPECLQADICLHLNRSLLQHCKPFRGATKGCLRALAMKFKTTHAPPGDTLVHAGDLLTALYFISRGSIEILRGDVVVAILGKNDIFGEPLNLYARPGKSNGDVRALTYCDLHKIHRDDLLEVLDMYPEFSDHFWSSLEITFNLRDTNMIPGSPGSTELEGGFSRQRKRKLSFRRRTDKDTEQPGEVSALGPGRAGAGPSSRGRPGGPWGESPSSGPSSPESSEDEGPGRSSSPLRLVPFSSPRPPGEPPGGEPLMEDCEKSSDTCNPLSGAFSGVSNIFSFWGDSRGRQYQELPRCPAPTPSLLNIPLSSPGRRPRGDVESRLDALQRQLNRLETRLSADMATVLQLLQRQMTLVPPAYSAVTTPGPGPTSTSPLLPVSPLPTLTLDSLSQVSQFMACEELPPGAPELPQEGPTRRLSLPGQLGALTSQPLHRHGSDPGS", "test": "whole-cell patch-clamp, off-target channel, 10 μM compound", "method_in_brief": "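hERG, transiently transfected HEK293T cells, whole-cell recording 16–24 h after seeding. Bath containing 0.1% DMSO applied first, then 10 μM test compound. Inhibition ratio from DMSO compared with that from compound by unpaired t-test, n = 5.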"}, "NaV1.7": {"target": "NaV1.7 (Homo sapiens, UniProt Q15858)", "sequence (Q15858 whole entry)": "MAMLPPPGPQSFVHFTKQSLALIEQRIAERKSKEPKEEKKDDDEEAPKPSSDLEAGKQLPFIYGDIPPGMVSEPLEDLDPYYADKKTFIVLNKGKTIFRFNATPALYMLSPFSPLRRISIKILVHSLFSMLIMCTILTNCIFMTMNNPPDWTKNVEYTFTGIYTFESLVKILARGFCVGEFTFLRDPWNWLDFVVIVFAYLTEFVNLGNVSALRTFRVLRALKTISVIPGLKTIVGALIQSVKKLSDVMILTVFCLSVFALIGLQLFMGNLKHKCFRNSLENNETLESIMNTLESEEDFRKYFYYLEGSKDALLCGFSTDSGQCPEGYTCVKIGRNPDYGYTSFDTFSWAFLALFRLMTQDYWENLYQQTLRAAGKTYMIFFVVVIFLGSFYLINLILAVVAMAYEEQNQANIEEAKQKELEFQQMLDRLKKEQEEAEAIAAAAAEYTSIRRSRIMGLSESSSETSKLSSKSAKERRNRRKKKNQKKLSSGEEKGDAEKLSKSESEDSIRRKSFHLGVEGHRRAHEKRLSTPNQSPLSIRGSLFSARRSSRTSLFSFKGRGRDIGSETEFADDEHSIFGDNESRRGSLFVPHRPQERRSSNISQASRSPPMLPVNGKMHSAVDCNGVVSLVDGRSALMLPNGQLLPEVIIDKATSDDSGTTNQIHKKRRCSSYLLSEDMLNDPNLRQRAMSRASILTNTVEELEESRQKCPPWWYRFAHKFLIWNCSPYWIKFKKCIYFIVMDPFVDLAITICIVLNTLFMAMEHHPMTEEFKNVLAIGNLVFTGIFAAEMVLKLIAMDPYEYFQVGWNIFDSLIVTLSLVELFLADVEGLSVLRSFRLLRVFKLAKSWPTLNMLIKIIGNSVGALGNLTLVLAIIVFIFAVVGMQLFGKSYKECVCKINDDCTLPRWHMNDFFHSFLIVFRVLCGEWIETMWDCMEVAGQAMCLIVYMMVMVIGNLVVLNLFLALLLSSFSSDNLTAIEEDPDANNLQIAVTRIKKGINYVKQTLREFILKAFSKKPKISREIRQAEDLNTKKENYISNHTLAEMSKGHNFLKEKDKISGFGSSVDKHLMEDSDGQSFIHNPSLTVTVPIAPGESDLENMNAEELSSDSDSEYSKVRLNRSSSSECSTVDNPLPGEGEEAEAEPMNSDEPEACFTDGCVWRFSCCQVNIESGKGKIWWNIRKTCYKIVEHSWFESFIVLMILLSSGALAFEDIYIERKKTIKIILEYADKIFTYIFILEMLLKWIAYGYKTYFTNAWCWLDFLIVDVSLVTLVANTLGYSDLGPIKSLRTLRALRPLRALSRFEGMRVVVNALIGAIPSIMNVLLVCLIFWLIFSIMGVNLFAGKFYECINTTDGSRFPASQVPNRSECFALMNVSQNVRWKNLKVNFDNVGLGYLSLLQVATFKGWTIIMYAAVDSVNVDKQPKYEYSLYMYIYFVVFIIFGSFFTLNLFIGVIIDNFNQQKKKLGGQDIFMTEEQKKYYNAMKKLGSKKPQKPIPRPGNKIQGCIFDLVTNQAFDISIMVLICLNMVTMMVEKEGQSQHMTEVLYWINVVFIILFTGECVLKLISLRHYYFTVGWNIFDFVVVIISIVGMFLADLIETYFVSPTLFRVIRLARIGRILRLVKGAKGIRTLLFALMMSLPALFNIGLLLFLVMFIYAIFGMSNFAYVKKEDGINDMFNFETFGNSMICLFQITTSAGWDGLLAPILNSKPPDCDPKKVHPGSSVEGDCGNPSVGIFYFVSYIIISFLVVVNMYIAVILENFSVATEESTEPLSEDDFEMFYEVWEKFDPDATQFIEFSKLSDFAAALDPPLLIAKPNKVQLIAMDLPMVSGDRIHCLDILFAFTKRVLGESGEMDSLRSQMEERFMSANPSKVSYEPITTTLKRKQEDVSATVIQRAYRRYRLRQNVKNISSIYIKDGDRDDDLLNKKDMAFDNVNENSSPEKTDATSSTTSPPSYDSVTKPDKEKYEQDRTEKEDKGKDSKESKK", "test": "whole-cell patch-clamp, off-target channel, 10 μM compound", "method_in_brief": "as §1"}, "CaV3.1": {"target": "CaV3.1 (Homo sapiens, UniProt O43497)", "test": "whole-cell patch-clamp, off-target channel, 10 μM compound", "method_in_brief": "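CaV channels in transfected HEK293T cells, whole-cell. Pipette (mM): 120 CsMeSO3, 2 Mg-ATP, 11 EGTA, 10 HEPES, pH 7.4. Bath (mM): 138 NaCl, 5.6 KCl, 2.6 CaCl2, 20 TEA-Cl, 5 glucose, 5 HEPES, pH 7.4. 0.1% DMSO bath applied before 10 μM test compound. Inhibition ratios compared by unpaired t-test, n = 5.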"}, "mOtop1 E226A": {"target": "mOtop1 E226A (Mus musculus, UniProt Q80VM9, E226A)", "test": "patch-clamp, mOtop1 mutant", "conditions": "10 μM; pH 5.5", "method_in_brief": "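Alanine-substituted mOtop1 mutants were co-transfected (2.5 μg channel plus 0.5 μg EGFP plasmid, Lipofectamine 2000) into PAC-knockout HEK293T cells. Whole-cell recording 16–24 h after seeding on PLL coverslips. Pipette (mM): 120 Cs-aspartate, 15 CsCl, 2 Mg-ATP, 5 EGTA, 2.4 CaCl2, 10 HEPES, pH 7.3. Bath (mM): 160 NMDG-Cl, 2 CaCl2, 10 MES, pH 5.5, with 10 μM test compound. Response compared with wild-type mOtop1.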"}, "mOtop1 R554E": {"target": "mOtop1 R554E (Mus musculus, UniProt Q80VM9, R554E)", "test": "patch-clamp, mOtop1 mutant", "conditions": "Fig 5G, H"}, "[1]": {"target": "T2, mouse Otop1 (mOtop1) channels (Mus musculus, UniProt Q80VM9)", "T2 sequence (Q80VM9 1-600)": "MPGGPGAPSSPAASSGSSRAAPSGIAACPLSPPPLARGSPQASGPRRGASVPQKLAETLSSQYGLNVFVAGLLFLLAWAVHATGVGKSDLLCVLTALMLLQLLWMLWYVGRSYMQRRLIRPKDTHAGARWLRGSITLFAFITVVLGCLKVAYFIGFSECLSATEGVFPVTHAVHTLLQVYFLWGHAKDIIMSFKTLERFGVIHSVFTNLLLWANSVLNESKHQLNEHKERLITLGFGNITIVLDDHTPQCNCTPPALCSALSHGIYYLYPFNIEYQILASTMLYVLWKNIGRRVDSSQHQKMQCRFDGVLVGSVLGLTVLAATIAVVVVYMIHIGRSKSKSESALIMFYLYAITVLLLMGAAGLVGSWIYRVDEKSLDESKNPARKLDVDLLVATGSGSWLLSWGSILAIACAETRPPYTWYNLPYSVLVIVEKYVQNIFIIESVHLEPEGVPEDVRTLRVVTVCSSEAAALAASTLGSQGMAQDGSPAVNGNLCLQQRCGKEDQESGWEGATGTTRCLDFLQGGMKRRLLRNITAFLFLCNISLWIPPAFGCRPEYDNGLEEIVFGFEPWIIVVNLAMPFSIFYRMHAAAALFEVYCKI", "test": "whole-cell patch-clamp, peak currents: current density and \"on-cell\" analysis", "conditions": "for effect on mOtop1 current density: 10 μM"}},
  "data": [
    {"smiles": "CC(C)c1noc2ncc(C(=O)c3ccccc3O)cc12", "note": "[HIMOP, (2-hydroxyphenyl)-(3-propan-2-yl-5-isoxazolo[5,4-b]pyridinyl)methanone]", "values": [
      {"measurement": "sensitivity of channel to compound", "setting": "Kir2.1", "result": "completely resistant"},
      {"measurement": "inhibition ratio", "setting": "NaV1.5", "result": 8.9, "unit": "%"},
      {"measurement": "sensitivity of channel to compound", "setting": "ASIC1a", "result": "completely resistant"},
      {"measurement": "inhibition ratio", "setting": "KV4.2", "result": 14.3, "unit": "%"},
      {"measurement": "inhibition ratio", "setting": "KV1.3", "result": 10.8, "unit": "%"},
      {"measurement": "inhibition ratio", "setting": "hERG", "result": 8.5, "unit": "%"},
      {"measurement": "inhibition ratio", "setting": "NaV1.7", "result": 11.3, "unit": "%"},
      {"measurement": "sensitivity of channel to compound", "setting": "CaV3.1; vs 0.1% DMSO", "result": "completely resistant"}
    ]},
    {"smiles": "Cc1ccc(C(=O)Nc2ccc3ccccc3c2)o1", "note": "[MFaN, 5-methyl-N-2-naphthyl-2-furamide]", "values": [
      {"measurement": "sensitivity of channel to compound", "setting": "Kir2.1", "result": "completely resistant"},
      {"measurement": "inhibition ratio", "setting": "NaV1.5", "result": 14.8, "unit": "%"},
      {"measurement": "sensitivity of channel to compound", "setting": "ASIC1a", "result": "completely resistant"},
      {"measurement": "response of mutant to MFaN compared to wild-type mOtop1", "setting": "mOtop1 E226A", "result": "markedly reduced"},
      {"measurement": "sensitivity of channel to compound", "setting": "KV4.2", "result": "completely resistant"},
      {"measurement": "effect of mutation on MFaN's potentiation effect vs WT mOtop1", "setting": "mOtop1 R554E", "result": "eliminated"},
      {"measurement": "EC50", "setting": "[1]", "result": "9.2 ± 0.6", "unit": "µM"},
      {"measurement": "effect on mOtop1 current density", "setting": "[1]; pH 5.5, Fig 4A", "result": "significantly increased"},
      {"measurement": "effect on mOtop1 current density", "setting": "[1]; pHs ranging from 4.5 to 6.0", "result": "significantly increased"},
      {"measurement": "inhibition ratio", "setting": "KV1.3", "result": 15.9, "unit": "%"},
      {"measurement": "inhibition ratio", "setting": "hERG", "result": 13.7, "unit": "%"},
      {"measurement": "sensitivity of channel to compound", "setting": "NaV1.7; vs 0.1% DMSO", "result": "completely resistant"},
      {"measurement": "inhibition ratio", "setting": "CaV3.1", "result": 11.7, "unit": "%"}
    ]},
    {"smiles": "Cc1cc(NC(=O)c2ccc(Br)o2)ccc1NC(=O)c1ccco1", "note": "[B2FAMP, 5-Bromo-N-[4-(2-furoylamino)-3-methylphenyl]-2-furamide]", "values": [
      {"measurement": "sensitivity of channel to compound", "setting": "KV4.2", "result": "completely resistant"},
      {"measurement": "sensitivity of channel to compound", "setting": "KV1.3; vs 0.1% DMSO", "result": "completely resistant"}
    ]}
  ]
}
